High-throughput results: PubChem, several laboratories
Cl transport mod: KCC2 cotransporter modulators, thallium flux, primary screen, cell-based, HEK293 KCC2, FluoZin-2 fluorescence, MLSMR; AID 1456, 2008; B-score of Tl+ flux slope (higher = more flux/activation; lower = inhibition) at 10 µM; KCC2 cells, thallium flux FluoZin-2 fluorescence; 190,000 compounds, 2.2% hits;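 active = thallium flux slope and its plate-corrected score both differing from the plate sample mean at a set confidence after two filtering rounds, in either direction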;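 also: slope of fluorescence scaled to starting intensity during 10 to 20 s after thallium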
NPY Y2 blocker: NPY-Y2 receptor antagonists, primary screen, cell-based. inhibition, % at 2.7 µM. NPY-Y2 expressing cells, antagonist mode. Neuropeptide Y receptor type 2 (Homo sapiens), P49146. AID 793, 2007. 140,000 compounds, 0.99% hits; in the data active = inhibition above about 17%;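 also: 0% = vehicle with agonist challenge and 100% = reference antagonist with challenge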
Target sequence (P49146 whole entry, looked up): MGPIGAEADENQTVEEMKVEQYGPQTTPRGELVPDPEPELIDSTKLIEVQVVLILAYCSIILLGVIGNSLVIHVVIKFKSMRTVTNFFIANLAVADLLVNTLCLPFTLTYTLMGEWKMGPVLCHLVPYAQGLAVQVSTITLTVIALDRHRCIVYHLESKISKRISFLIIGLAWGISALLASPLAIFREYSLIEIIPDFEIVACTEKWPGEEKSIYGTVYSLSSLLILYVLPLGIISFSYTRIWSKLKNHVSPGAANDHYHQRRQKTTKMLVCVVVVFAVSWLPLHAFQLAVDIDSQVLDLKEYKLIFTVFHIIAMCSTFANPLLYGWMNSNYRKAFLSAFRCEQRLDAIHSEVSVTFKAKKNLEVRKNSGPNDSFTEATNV
NPY1 pot ag: NPY-Y1 receptor potentiators or agonists, primary screen, cell-based. Neuropeptide Y receptor type 1 (Homo sapiens), P25929. NPY-Y1 expressing cells, potentiator/agonist activation. activation, % at 3.6 µM. 220,000 compounds, 0.37% hits. AID 1304, 2008; in the data active = activation above about 33%, passing the limit was not always enough;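 also: cells stimulated with NPY at EC10 then isoproterenol at EC100; 0% = low agonist plus stimulus and 100% = saturating agonist plus stimulus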
Furin inh: human furin inhibitors, primary screen, biochemical, fluorescence intensity | purified furin, fluorogenic substrate cleavage | inhibition, % at 20 µM or 30 µM | 220,000 compounds, 0.061% hits; in the data active = inhibition above about 25%
NPY-Y2 PAM-ag: NPY-Y2 potentiators or agonists, primary screen, cell-based. Neuropeptide Y receptor type 2 (Homo sapiens), P49146. cells expressing NPY-Y2, potentiator/agonist read-out. activation, % at 3.6 µM. 220,000 compounds, 0.45% hits. AID 1359, 2008; in the data active = activation above about 27%;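 also: cells stimulated with NPY near EC25 plus isoproterenol at EC100; 0% = vehicle plus submaximal agonist and 100% = vehicle plus saturating agonist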
NPY-Y1 antag: NPY-Y1 receptor antagonists, primary screen, cell-based; HEK293-CNG Y1 cells, membrane potential fluorescence; NPY at EC95, then isoproterenol; inhibition, % at 3.6 µM; Neuropeptide Y receptor type 1 (Homo sapiens), P25929; 200,000 compounds, 1% hits; AID 1040, 2008;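 active = inhibition above the campaign mean inhibition of all tested compounds plus 3 SD, cut at about 20% in these data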;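 also: 0% = DMSO wells given NPY plus isoproterenol and 100% = isoproterenol alone without NPY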
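Material: HEK293 cells with Y1 receptor plus CNG channel; times: compound incubation 1 h at room temperature, readout 45 min post-stimulation; signal: fluorescence, membrane potential probe; read-out basis: fluorescence ratio normalized to % inhibition between controls; benchmarks: full-block control isoproterenol-only wells, zero-block control NPY plus isoproterenol wells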
KCC2 secondary: KCC2 modulators in sodium-free buffer, confirmation, cell-based, HEK293 KCC2, thallium flux, secondary assay. shares compounds with Cl transport mod. FluoZin2 fluorescence; stronger effect = higher value. normalised thallium flux (F/F0 slope) at 10 µM. 3,700 compounds, 15% hits;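 active = thallium flux slope above the same plate's solvent-only control mean plus 3 SD; inconclusive = the two replicate wells disagree; inactive = no significant difference from solvent-only control wells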
KCC2 bumet counter: thallium flux persisting under bumetanide in KCC2 cells, confirmation, counter-screen for KCC2 modulator project, cell-based, HEK293 KCC2, FluoZin2, secondary assay 3. normalized thallium flux at 10 µM. AID 1714, 2009. shares compounds with Cl transport mod. 3,700 compounds, 49% hits. HEK293-KCC2 + bumetanide/ouabain; stronger effect = higher value;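 active = thallium entry rate above the same plate's blocked-transporter control wells by more than 3 SD; inconclusive = the two repeat wells disagree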;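 also: raw slope of fluorescence over initial fluorescence between 10 and 20 s after thallium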
KCC2 secondary2: KCC2 modulators without ouabain present, confirmation, cell-based, HEK293 KCC2, thallium flux, FluoZin2, secondary assay 2; shares compounds with Cl transport mod; thallium flux FluoZin2 fluorescence; actives lie on both sides; F/F0 rise rate, 10–20 s post-thallium; normalized thallium flux at 10 µM; 3,700 compounds, 23% hits; AID 1715, 2009;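 active = thallium flux slope more than 3 SD above or below the plate's solvent-only control mean, mostly below; inconclusive = the two repeat wells disagreed; inactive = no significant shift from solvent-only controls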;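 also: raw slope with 0.1% DMSO as baseline and bumetanide as block control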
HEK293 Tl flux: thallium flux modulation in parental HEK cells, confirmation, counter-screen for KCC2 modulator project, cell-based, counterscreen 1; HEK293 parental cells, thallium flux FluoZin2, ouabain; baseline-ratio fluorescence slope, 10–20 s after thallium; thallium flux rate (normalised fluorescence) at 10 µM; shares compounds with Cl transport mod; AID 1716, 2009; 3,700 compounds, 46% hits;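 active = thallium flux rate significantly above the same plate's solvent-only control wells, beyond their mean plus 3 SD; inconclusive = the two replicate wells gave conflicting results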
KCC2 retest ouab: KCC2 inhibitors and activators, ouabain retest, confirmation, HEK-KCC2 cells | shares compounds with Cl transport mod | HEK293-KCC2, thallium flux FluoZin2 fluorescence; bidirectional: low = inhibitor, high = activator | raw Tl+ flux slope (below DMSO = inhibition, above = activation) at 10 µM | 3,700 compounds, 48% hits | AID 1717, 2009;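 active = thallium flux slope beyond 3 SD from same-plate DMSO control mean in most replicates, usually higher, sometimes lower; inconclusive = repeat tests gave conflicting results; inactive = no significant difference from controls in most replicates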;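 also: slope of initial-normalized fluorescence between seconds 10 and 20 after thallium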
HEK counter2: native HEK Tl+ uptake effects, second counter-screen – HEK cells, counterscreen 2, counter-screen for KCC2 modulator project, confirmation | shares compounds with Cl transport mod | HEK293 parental, thallium flux FluoZin-2 fluorescence slope | thallium flux slope at 10 µM | 3,700 compounds, 33% hits | AID 1718, 2009;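 active = thallium flux slope above the same plate's solvent-control mean plus 3 SD in both duplicate wells; inconclusive = duplicate wells that disagreed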;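 also: run without ouabain in cells lacking the KCC2 cotransporter; slope of fluorescence scaled to its starting value between 10 and 20 s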
* hit, by the source's call; ? = inconclusive; / = no result shown. Hits are enriched below; roughly 3.7% of the tested compounds scored in any of these assays.

SMILES	Cl transport mod	NPY Y2 blocker	NPY1 pot ag	Furin inh	NPY-Y2 PAM-ag	NPY-Y1 antag	KCC2 secondary	KCC2 bumet counter	KCC2 secondary2	HEK293 Tl flux	KCC2 retest ouab	HEK counter2
CN(c1ccc(C(=O)NCCSCc2ccc(Cl)cc2)cc1)S(=O)(=O)c1ccccc1	-0.74	11.0	-22.6	0.7	10.2	7.6	/	/	/	/	/	/
O=C(CSc1nnnn1-c1ccc(Cl)cc1)N1CCc2ccccc2C1	/	13.5	-36.4	1.2	-22.5	16.4	0.00559	?	0.0248*	0.00715	?	0.00994
Cc1nn(-c2ccccc2)c(N)c1Sc1cccc([N+](=O)[O-])c1	-7.03*	2.8	-17.9	11.1	-10.0	5.3	0.00854	0.00479	0.031	0.00531*	0.0285	0.0097
Cc1ccc(OCCn2c(=S)[nH]c3c(N)ncnc32)cc1	-0.569	/	8.9	-37.0	0.6	-6.2	/	/	/	/	/	/
CCC(C)(NC(=O)c1ccc2c(c1)OCO2)C(=O)NC1CCCCC1 (stereo unspecified)	0.965	/	-0.4	-17.1	-13.2	5.9	/	/	/	/	/	/
N/C(=N\OC(=O)c1ccc(Cl)cc1)c1ccc(Cl)cc1	0.803	0.4	2.3	-22.3	3.4	7.0	/	/	/	/	/	/
Cc1ccc(-c2oc3ccccc3c(=O)c2O)cc1	106*	3.5	-24.5	-16.4	5.3	0.6	0.00992*	0.101*	0.0811*	0.0949*	0.0974*	0.0798*
C/C(=N/NC(=O)c1ccc2c(c1)OCO2)c1ccc(Br)s1	6.32*	/	6.6	-30.7	3.4	-0.8	0.01	0.0152*	0.0343	?	?	?
Cc1nn(C(=O)c2ccc3c(c2)OCO3)c(N)c1-c1ccccc1	-1.4	5.4	21.2	-12.9	23.0	0.8	/	/	/	/	/	/
CC(=O)N1N=C2c3ccccc3CCC2C1c1ccc(F)cc1 (stereo unspecified)	-3.58*	/	-4.4	-21.2	8.3	/	0.00754	0.00527	0.034	?	0.0162*	0.0104
CCN(CCCn1c(=S)[nH]c2ncccc2c1=O)c1ccccc1	78.4*	0.2	-0.9	-18.0	-3.4	0.1	0.0186*	0.142*	0.0382	0.116*	0.119*	0.0228*
Cn1nnnc1SCCNCc1ccncc1	/	0.8	-2.9	-22.4	-4.1	-0.9	0.00928	0.00723	0.0301	?	0.0215	0.00954
CCOC(=O)c1nn(-c2ccc(OCC)cc2)c2nc(-c3ccco3)c(C#N)c(=O)n12	0.492	1.8	-8.7	-7.7	-13.6	2.5	/	/	/	/	/	/
Brc1csc(/C=N/Nc2nc3ccccc3s2)c1	0.342	1.4	-11.7	-15.0	0.7	3.4	/	/	/	/	/	/
COc1cccc(NC(=O)[C@H](C)NC(=O)C2CCN(S(=O)(=O)c3ccc(C)cc3)CC2)c1	-0.179	/	11.1	-18.9	4.9	/	/	/	/	/	/	/
CCCc1[nH]c(=O)c(C#N)c2c1CCCC2	0.218	4.5	-3.0	-12.3	-33.6	7.6	/	/	/	/	/	/
